Here are results for 1 compound from ChEMBL document CHEMBL4261634, “Design and optimization of 2,3-dihydrobenzo[b][1,4]dioxine propanoic acids as novel GPR40 agonists with improved pharmacokinetic and safety profiles” (Bioorg Med Chem, 2018).

Activity calls are given as the source filed them. The calls are words filed in the database; no cut-off is given here.

One series has as its system Rattus norvegicus. Briefly: Antidiabetic activity in Sprague-Dawley rat assessed as reduction in blood glucose AUC (0 to 120 mins) at 10 to 20 mg/kg, po administered 60 mins prior to glucose challenge by OGTT. The series is classed as functional, organism-based. An outline of the steps: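 OGTT in SD rats: compound given orally 60 min before a 3.0 g/kg glucose challenge. Blood glucose followed over time, and AUC0-60min or AUC0-120min calculated versus vehicle group. Mean ± SD, n = 8.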

Series [1] in a line: Tmax in Sprague-Dawley rat at 10 mg/kg, po by LC-ESI-MS analysis. Type of series: ADME, organism-based. Conditions: in vivo. An outline of the steps: (§1)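 SD rats dosed orally (3 or 10 mg/kg) or by intravenous injection (1 mg/kg). Plasma PK parameters derived per route: Cmax, AUC0-t, Tmax, t1/2 and F after oral dosing; CL, AUC0-t, MRT, t1/2 and Vdss after iv dosing. Mean ± SD from three independent experiments (n = 3).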

A short description of series [2]: AUC (0 to t) in Sprague-Dawley rat at 1 mg/kg, iv by LC-ESI-MS analysis. Type of series: ADME, organism-based. Conditions: in vivo. An outline of the steps:
as §1

A short description of series [3]: Volume of distribution at steady state in Sprague-Dawley rat at 1 mg/kg, iv by LC-ESI-MS analysis. Type of series: ADME, organism-based. Conditions: in vivo, read-out: Vdss. In short, it runs like this: as §1
Series [4] deals with T1, Free fatty acid receptor 4 (Homo sapiens) (UniProt Q5NUL3).
T1 sequence (whole entry): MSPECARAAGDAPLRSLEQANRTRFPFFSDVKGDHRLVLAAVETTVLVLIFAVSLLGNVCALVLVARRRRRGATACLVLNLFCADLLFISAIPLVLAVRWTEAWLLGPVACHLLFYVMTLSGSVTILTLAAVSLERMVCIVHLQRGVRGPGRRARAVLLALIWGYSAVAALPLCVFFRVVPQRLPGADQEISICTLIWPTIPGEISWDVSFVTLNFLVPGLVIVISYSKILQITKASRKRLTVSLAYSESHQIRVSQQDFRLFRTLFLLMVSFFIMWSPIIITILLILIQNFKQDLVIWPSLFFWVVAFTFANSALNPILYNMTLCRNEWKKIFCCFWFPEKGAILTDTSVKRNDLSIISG
Briefly: Agonist activity at GPR120 (unknown origin) up to 100 uM. Type of series: functional.

Broadly, the Tmax is the time at which the peak concentration occurs. For orientation: AUC(0-t) means the area under the concentration-time curve up to a stated or last time point. Low readings indicate low exposure, high ones high exposure. `CC#C[C@@H](CC(=O)O)c1ccc(OC[C@H]2COc3ccc(Cl)cc3O2)cc1`: in the series on Rattus norvegicus, the outcome was Active. Besides, the Tmax in series [1] came to 4 h. For the same compound, in series [2], the AUC(0-t) is 71400 ng·h/mL. In addition, the Vd in series [3] is 0.182 L/kg. In series [4], the outcome was inactive.
